Consider 13 molecules from ChEMBL document CHEMBL3108741 (J Med Chem, 2014).

Activity calls are given as the source filed them. Some results are limits rather than exact numbers.

In data set [1] the test system is Xenopus laevis. Put plainly: Anesthetic effect on prelimb-bud stage Xenopus laevis tadpole assessed as loss of swimming reflex after 3 hrs. It is filed as functional, organism-based.
Data set [2] relates to Xenopus laevis. Put plainly: Anesthetic effect on prelimb-bud stage Xenopus laevis tadpole assessed as loss of righting reflex after 3 hrs. In kind it is functional, organism-based.
Data set [3] is filed under the species Rattus norvegicus. Put plainly: Positive allosteric modulation of rat alpha1beta2gamma2L GABAA receptor expressed in Xenopus laevis oocytes assessed as potentiation of GABA-induced chloride current elicitation by two-electrode voltage clamp technique relative to control. It is filed as cell-based.
The species entered for data set [4] is Rattus norvegicus. Put plainly: […] of rat alpha1beta2gamma2L GABAA receptor expressed in Xenopus laevis oocytes assessed as chloride current elicitation at 10 uM by two-electrode voltage clamp technique relative to GABA. In kind it is cell-based. A digest of the protocol:
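Rat α1β2γ2L GABAA receptors expressed in Xenopus oocytes, at least four oocytes. Direct current gated by 10 μM compound without GABA, expressed as the ratio of compound-only current to current evoked by 2 μM GABA; mean ± SEM.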

The species named for data set [5] is Rattus norvegicus. Put plainly: Positive allosteric modulation of rat alpha1beta2gamma2L GABAA receptor expressed in Xenopus laevis oocytes assessed as potentiation of GABA-induced chloride current elicitation at 10 uM by two-electrode voltage clamp technique relative to control. It is filed as cell-based. (In general: Two-electrode voltage clamp is typically applied to oocytes expressing channels or transporters.)

The species named for data set [6] is Rattus norvegicus. Put plainly: Positive allosteric modulation of rat alpha1beta2gamma2L GABAA receptor expressed in Xenopus laevis oocytes assessed as potentiation of GABA-induced chloride current elicitation at 1 uM by two-electrode voltage clamp technique relative to control. It is filed as cell-based.
Data set [7] is filed under the species Rattus norvegicus. Put plainly: Positive allosteric modulation of rat alpha1beta2gamma2L GABAA receptor expressed in Xenopus laevis oocytes assessed as potentiation of GABA-induced chloride current elicitation at 0.1 uM by two-electrode voltage clamp technique relative to control. In kind it is cell-based.
Data set [8] can be described thus: Displacement of [35S]TBPS from rat picrotoxin binding site of GABAA receptor after 2 hrs by scintillation counting analysis. The procedure, abridged: (§1)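 [35S]TBPS binding inhibition; duplicate experiments each run in triplicate, mean ± SEM. Highest concentration tested 30 μM; IC50 from fitted binding curve, with maximal displacement noted where inhibition was partial.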
In general terms: Loss of bound radioactivity is the signal in a displacement assay; it reports binding, not function.

The nature of data set [9]: Lipophilicity, log P of the compound. It is filed as physicochemical. Particulars: octanol/water.
Data set [10] has as its system HEK293. Put plainly: Positive allosteric modulation of wild type rat alpha1beta2gamma2L GABAA receptor expressed in HEK293 cells assessed as longest-lived intracluster closed time at 20 uM by […] relative to control. In kind it is cell-based.
Data set [11] deals with HEK293. Put plainly: Positive allosteric modulation of wild type rat alpha1beta2gamma2L GABAA receptor expressed in HEK293 cells assessed as longest-lived intracluster open time at 20 uM by […] relative to control. In kind it is cell-based.
Data set [12] has as its system HEK293. Put plainly: Positive allosteric modulation of wild type rat alpha1beta2gamma2L GABAA receptor expressed in HEK293 cells assessed as OT long at 20 uM by […]. In kind it is cell-based. A digest of the protocol: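 Single-channel recording of rat wild-type α1β2γ2L GABAA receptors. Receptors were activated by 50 μM GABA with or without 20 μM compound, in 4-7 patches. Intracluster open-time histograms were fitted to sums of two or three exponentials, and the long open-time component was taken from the fit.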

Data set [13] has as its system Mus musculus. Put plainly: Anesthetic effect in mouse assessed as recovery of righting reflex at 1 to 8 mg/kg, iv. It is filed as functional. Particulars: dose mg/kg 1-8. The procedure, abridged: (§2)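 Mice, tail vein injection; compound in 22.5% aqueous 2-(hydroxypropyl)-β-cyclodextrin, lower doses by serial dilution of the 8 mg/kg stock with 0.9% saline. Anesthesia scored as loss of righting reflex; duration of LRR recorded at each dose.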

Data set [14] concerns Mus musculus. Put plainly: Anesthetic effect in mouse assessed as recovery of righting reflex at 8 to 16 mg/kg, iv. It is filed as functional. Particulars: dose mg/kg 8-16. The procedure, abridged: (§3)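 Mice were given intravenous tail-vein injections at 8 and 16 mg/kg. The compound was in 22.5% aqueous 2-(hydroxypropyl)-β-cyclodextrin. Anesthesia was defined as loss of righting reflex, and onset, duration and recovery of the reflex were followed.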

Data set [15] relates to Mus musculus. Put plainly: Anesthetic effect in mouse assessed as onset of loss of righting reflex at 1 to 8 mg/kg, iv. In kind it is functional. Particulars: dose mg/kg 1-8. A digest of the protocol: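 Tail-vein injection in mice, with anesthesia read as loss of righting reflex (LRR): duration, onset and recovery scored. Compounds were dissolved in 22.5% aqueous 2-(hydroxypropyl)-β-cyclodextrin. Lower doses came from serial dilution of the 8 mg/kg solution with 0.9% saline. Doses tested were 1, 2, 4 and 8 mg/kg.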

Data set [16] has as its system Mus musculus. Put plainly: Anesthetic effect in mouse assessed as onset of loss of righting reflex at 8 to 16 mg/kg, iv. In kind it is functional. Particulars: dose mg/kg 8-16. The procedure, abridged: as §3
The test system of data set [17] is Mus musculus. Put plainly: Anesthetic effect in mouse assessed as duration of loss of righting reflex at 16 mg/kg, iv. It is filed as functional. The procedure, abridged: as §2
Data set [18] relates to Xenopus laevis. Put plainly: Anesthetic effect on prelimb-bud stage Xenopus laevis tadpole assessed as loss of swimming reflex at 10 uM after 3 hrs. In kind it is functional, organism-based.
For data set [19], the species on record is Rattus norvegicus. Put plainly: Displacement of [35S]TBPS from rat picrotoxin binding site of GABAA receptor at 30 uM after 2 hrs by scintillation counting analysis. The procedure, abridged: as §1
The test system of data set [20] is Xenopus laevis. Put plainly: Anesthetic effect on prelimb-bud stage Xenopus laevis tadpole assessed as loss of righting reflex at 10 uM after 3 hrs. In kind it is functional, organism-based.

On to `CO[C@@H]1C[C@]2(C)[C@H](CC[C@@H]3[C@@H]2CC[C@@]2(C)C(=O)CC[C@@H]32)C[C@H]1O`, for which the EC50 is > 10 µM in data set [1] and 2.39 µM in data set [2]. In addition, the Activity result in data set [3] was “Dose-dependent effect”. The Ratio is -0.01 in data set [4], 1.53 in data set [5], 0.93 in data set [6] and 0.93 in data set [7]. This molecule also displayed an IC50 in data set [8] of 6.49 µM.

For `C[C@]12CC[C@H]3[C@@H](CC[C@H]4C[C@H](O)CC[C@@]43C)[C@@H]1CC(=O)C2`, the half-maximal effective concentration (EC50) worked out at 7.54 µM in [1] and 3.6 µM in [2]. In addition, the Activity entry in data set [3] was “Dose-dependent effect”. In addition, the Ratio was -0.02 in data set [4], 9.98 in data set [5], 1.38 in data set [6] and 1.01 in data set [7]. This molecule also yielded a 50% inhibitory concentration (IC50) in [8] of 0.895 µM.

Consider `CO[C@@H]1C[C@]2(C)[C@H](CC[C@H]3[C@@H]4CC(=O)C[C@]4(C)CC[C@@H]32)C[C@H]1O`, for which the EC50 came out at 10.3 µM in [1] and 2.91 µM in data set [2]. Further, the Activity entry in data set [3] is “Dose-dependent effect”. In addition, the Ratio in [4] amounted to 0.01; in [5], 2.95; in [6] it was 1.03; in data set [7], 0.91. In addition, the IC50 in data set [8] amounted to 3.03 µM.

As to `C[C@@]12CC[C@@H]3[C@@H]4CC[C@H](O)C[C@H]4CC[C@H]3[C@@H]1CC(=O)C2`, the logP in data set [9] came out at 3.24. Moreover, the half-maximal effective concentration (EC50) stood at 5.48 µM in data set [1] and 1.16 µM in data set [2]. For the same molecule, the Ratio in data set [10] came out at 0.11; in data set [11], 0.2; in [4], 0.02; in data set [5], 10.5; in data set [6], 2.43; in data set [7], 0.97. Moreover, the TIME in data set [12] amounted to 9.8 ms. Also, the Activity result in data set [3] was “Dose-dependent effect”. The concentration for half-maximal inhibition (IC50) in data set [8] was 0.238 µM.

With `CC(=O)[C@H]1CC[C@H]2[C@@H]3CC[C@H]4C[C@H](O)CC[C@]4(C)[C@H]3C(=O)C[C@]12C` [ALFAXALONE], the Time in data set [13] is 1 min; in data set [14] it was 1 min; in data set [15], <30 s; in data set [16], <30 s; in [17], 4 min.

As for `C[C@@]12CC[C@H](O)C[C@H]1CC[C@H]1[C@@H]3CC(=O)C[C@@H]3CC[C@@H]12`, in [18], the outcome was inactive. Further, the concentration giving a half-maximal response (EC50) in [2] came out at 3.64 µM. Besides, the Ratio was 0.21 in data set [10]; 0.53 in [11]; 0.01 in [4]; 3.56 in [5]; 1.13 in [6]; 0.93 in [7]. Further, in [12], the TIME came out at 16.1 ms. Besides, the Activity entry in data set [3] was “Dose-dependent effect”. Moreover, the 50% inhibitory concentration (IC50) in data set [8] amounted to 1.52 µM.

For the molecule `CO[C@H]1[C@H](O)CC[C@]2(C)[C@H]3CC[C@]4(C)CC(=O)C[C@H]4[C@@H]3CC[C@@H]12`, the EC50 came to 13.5 µM in [1] and 3.15 µM in data set [2]. For the same molecule, the Activity result in data set [3] is “Dose-dependent effect”. Also, the Ratio in data set [4] came out at 0.02; in data set [5], 0.69; in data set [6], 0.72; in data set [7], 0.88. This molecule also returned an inhibition in data set [19] of 65%. Further, in [8], the 50% inhibitory concentration (IC50) is 6.68 µM.

With `CO[C@H]1C[C@@]2(C)[C@@H](CC[C@@H]3[C@@H]2CC[C@]2(C)C(=O)CC[C@@H]32)C[C@@H]1O`, the concentration for a half-maximal effect (EC50) in data set [1] was > 10 µM; in data set [2], 5.09 µM. Also, in [3], the Activity entry is “Dose-dependent effect”. Also, the Ratio in [4] came to 0.08; in data set [5] it was 3.39; in data set [6] it was 1.04; in [7] it was 0.84. The same molecule came in with a half-inhibitory concentration (IC50) in data set [8] of 2.19 µM.

With `CO[C@H]1[C@H](O)CC[C@]2(C)[C@H]3CC[C@]4(C)C(=O)CC[C@H]4[C@@H]3CC[C@@H]12`, the outcome in data set [18] and in data set [20] was inactive. Moreover, in data set [3], the Activity result is “Dose-dependent effect”. The Ratio in data set [4] came out at 0.12; in data set [5], 0.91; in data set [6] it was 1.01; in [7] it was 1.08. Moreover, in data set [19], the inhibition was 45%. Besides, the IC50 in data set [8] is > 30 µM.

`CC(=O)[C@H]1CC[C@H]2[C@@H]3CC[C@H]4C[C@H](O)CC[C@]4(C)[C@H]3CC[C@]12C` [BREXANOLONE] registered a logP in data set [9] of 4.46. Also, the Activity entry in data set [3] is “Dose-dependent effect”. In addition, the Ratio in data set [4] was determined as 0.37; in data set [5], 9.65; in data set [6] it was 3.89; in data set [7] it was 1.26. Moreover, in data set [8], the 50% inhibitory concentration (IC50) was determined as 0.074 µM.

For the molecule `CO[C@H]1C[C@@]2(C)[C@@H](CC[C@H]3[C@@H]4CC(=O)C[C@@]4(C)CC[C@@H]32)C[C@@H]1O`, the EC50 turned out to be 9.29 µM in [1] and 3.15 µM in [2]. The Activity entry in data set [3] is “Dose-dependent effect”. Besides, the Ratio in data set [4] is 0.01; in data set [5] it was 4.48; in [6] it was 1.23; in data set [7], 0.92. In data set [8], this molecule came in with an IC50 of 1.27 µM.

As to `CO[C@H]1[C@H]2CC[C@@H]3[C@H](CC[C@@]4(C)C(=O)CC[C@@H]34)[C@]2(C)CC[C@@H]1O`, the EC50 in data set [1] was determined as 2.94 µM; in [2] it was 0.59 µM. Also, the Activity entry in data set [3] was “Dose-dependent effect”. Further, the Ratio in [4] amounted to 0.05; in data set [5], 12.2; in data set [6], 3.67; in [7], 1.21. This molecule had an IC50 in [8] of 0.198 µM.

As to `O=C1C[C@@H]2CC[C@H]3[C@@H](CC[C@@H]4C[C@@H](O)CC[C@H]43)[C@@H]2C1`, in data set [9], the logP came to 2.77. Also, the result in data set [18] and in [20] was inactive. The Ratio in data set [10] was determined as 0.27; in data set [11] it was 0.49; in [4], 0; in data set [5], 1.65; in data set [6], 0.76; in data set [7], 0.8. Besides, the TIME in data set [12] turned out to be 11.5 ms. In data set [3], the Activity entry is “Dose-dependent effect”. The molecule further came in with an inhibition in [19] of 88%. This molecule also yielded an IC50 in data set [8] of 2.02 µM.

What is called EC50 is the concentration needed to bring the measured effect to its halfway point. By IC50 is commonly meant the concentration that gives 50% inhibition. Higher therefore signals a need for much substance. What is called logP is the decadic logarithm of the partition coefficient of the neutral form, usually between octanol and water. Low values mean lower lipophilicity, high ones higher lipophilicity. As a reminder, the inhibition is the relative decrease from the control value, in per cent. A lower inhibition goes with a weak effect.
